We go through seven compounds from ChEMBL document CHEMBL1137088, “Distamycin analogues with enhanced lipophilicity: synthesis and antimicrobial activity” (2004).

For orientation: MIC means the least concentration at which growth counts as inhibited.

One test has as its system Aspergillus niger. Kind of test: Antifungal activity against Aspergillus niger IMI17454 strain. The settings on record: Aspergillus niger; read-out: MIC. Type of test: functional.
The test system of the next test is Aspergillus nidulans. Kind of test: Antifungal activity against Aspergillus nidulans CABI 0160037 strain. It is filed as functional.
In a further test the test system is Candida albicans. Description: Antifungal activity against Candida albicans NCPF 3179 strain. Type of test: functional. The settings on record: Candida albicans; read-out: MIC.
For test [1], the system named is Escherichia coli. Description: Antibacterial activity against Escherichia coli NCTC 9001 strain. Type of test: functional.
Test [2] can be described thus: Antibacterial activity against Enterobacter cloacae NCTC 10005 strain. Type of test: functional.
The next test relates to Klebsiella aerogenes. Kind of test: Antibacterial activity against Klebsiella aerogenes WRL CN 345 strain. Type of test: functional, WRL CN 375. The settings on record: Klebsiella aerogenes, WRL CN 375; read-out: MIC.
For test [3], the system named is Staphylococcus aureus. Description: Antibacterial activity against methicillin-resistant Staphylococcus aureus (MRSA) PHLS M1 strain. Type of test: functional. In outline: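 Read-out is the minimum inhibitory concentration, reported in µM. Amoxycillin is tested alongside as the reference antibiotic.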
Test [4] concerns Mycolicibacterium fortuitum. Kind of test: Antibacterial activity against Mycobacterium fortuitum NCTC 10394 strain. Type of test: functional.
The subject of a further test is Proteus vulgaris. Kind of test: Antibacterial activity against Proteus vulgaris NCTC 4175 strain. Type of test: functional.
Test [5] deals with Staphylococcus aureus. Description: Antibacterial activity against Staphylococcus aureus NCTC 6571 strain. It is filed as functional.
Test [6] has as its system Enterococcus faecalis. Kind of test: Antibacterial activity against Streptococcus faecalis NCTC 775 strain; na = not active. Type of test: functional, organism-based.
For test [7], the system named is Staphylococcus aureus. Description: Antibacterial activity against MRSA PHLS M1 strain; na = not active. Type of test: functional, organism-based.
The subject of test [8] is Enterococcus faecalis. Kind of test: Antibacterial activity against Streptococcus faecalis NCTC 775 strain. Type of test: functional.
Test [9] concerns Escherichia coli. Kind of test: Antibacterial activity against Escherichia coli NCTC 9001 strain. Type of test: functional, organism-based.
A further test deals with Enterobacter cloacae. Description: Antibacterial activity against Enterobacter cloacae NCTC 10005 strain. Type of test: functional, organism-based.
In test [10] the test system is Staphylococcus aureus. Description: Antibacterial activity against MRSA PHLS M1 strain. Type of test: functional.
Test [11] in a line: Antibacterial activity against Proteus vulgaris NCTC 4175 strain; na = not active. It is filed as functional.
Test [12] in a line: Antifungal activity against Candida albicans NCPF 3179 strain; na = not active. Type of test: functional.
In test [13] the test system is Mycolicibacterium fortuitum. Description: Antibacterial activity against Mycobacterium fortuitum NCTC 10394 strain=. It is filed as functional.
For test [14], the system named is Enterococcus faecalis. Kind of test: Antibacterial activity against Streptococcus faecalis NCTC 775 strain=. It is filed as functional.

In brackets after ≈: the same amount, converted by molar mass. Activity calls are given as the source filed them. The rule behind the calls is not given here.

With `CC(=O)Nc1cc(C(=O)Nc2cc(C(=O)Nc3cc(C(=O)NCCCN(C)C)n(C)c3)c(C)s2)n(C)c1`, the MIC with Aspergillus niger was found to be 156 µM (≈ 82.3 µg/mL); against Aspergillus nidulans it was 38.9 µM (≈ 20.5 µg/mL); in the test with Candida albicans, 156 µM (≈ 82.3 µg/mL); in the test with Escherichia coli [1] it was 156 µM (≈ 82.3 µg/mL); in [2] it was 156 µM (≈ 82.3 µg/mL); with Klebsiella aerogenes it was 156 µM (≈ 82.3 µg/mL). Besides, the MIC came out at 156 µM (≈ 82.3 µg/mL) with Staphylococcus aureus [3], 38.9 µM (≈ 20.5 µg/mL) in [4], 156 µM (≈ 82.3 µg/mL) in the test with Proteus vulgaris and 78.5 µM (≈ 41.4 µg/mL) in the test with Staphylococcus aureus [5]. Further, the MIC result in the test on Enterococcus faecalis [6] was “inactive”.
In the case of `Cn1cc(NC(=O)c2cc(NC(=O)c3cc(NC=O)cn3C)cn2C)cc1C(=O)NCCCN1CCCC1`, the MIC (in the test with Aspergillus niger; against Aspergillus nidulans; with Candida albicans; with Escherichia coli [1]; in test [2]; with Klebsiella aerogenes) was 157 µM (≈ 82 µg/mL) in each case. Besides, the results for the MIC (in test [4]; with Proteus vulgaris; against Staphylococcus aureus [5]) were 78.5 µM (≈ 41 µg/mL), 157 µM (≈ 82 µg/mL) and 1200 µM (≈ 627 µg/mL), respectively. The MIC entry with Staphylococcus aureus [7] and with Enterococcus faecalis [6] was “inactive” throughout.
Turning to `COc1cccc(C(=O)Nc2nc(C(=O)Nc3cc(C(=O)Nc4cc(C(=O)NCCCN(C)C)n(C)c4)n(C)c3)c(C(C)C)s2)c1`, the MIC in the test with Aspergillus niger worked out at 131 µM (≈ 85 µg/mL); against Aspergillus nidulans, 131 µM (≈ 85 µg/mL); with Candida albicans, 131 µM (≈ 85 µg/mL); in the test with Escherichia coli [1], 65.5 µM (≈ 42.5 µg/mL); in test [2], 131 µM (≈ 85 µg/mL); in the test on Klebsiella aerogenes it was 32.7 µM (≈ 21.2 µg/mL). Also, the MIC was 32.7 µM (≈ 21.2 µg/mL) against Staphylococcus aureus [3]; 65.5 µM (≈ 42.5 µg/mL) in [4]; 65.5 µM (≈ 42.5 µg/mL) with Proteus vulgaris; 32.7 µM (≈ 21.2 µg/mL) with Staphylococcus aureus [5]; 32.7 µM (≈ 21.2 µg/mL) against Enterococcus faecalis [8].
Regarding `COc1ccc(CC(=O)Nc2cc(C(=O)Nc3cc(C(=O)Nc4cc(C(=O)NCCCN(C)C)n(C)c4)n(CCC(C)C)c3)n(C)c2)cc1`, the MIC in the test on Aspergillus niger was found to be 15.9 µM (≈ 10.7 µg/mL); in the test on Aspergillus nidulans, 15.9 µM (≈ 10.7 µg/mL); in the test on Candida albicans, 15.9 µM (≈ 10.7 µg/mL); with Klebsiella aerogenes, 15.9 µM (≈ 10.7 µg/mL); against Staphylococcus aureus [10] it was 63.6 µM (≈ 42.8 µg/mL); in [4], 15.9 µM (≈ 10.7 µg/mL). Further, the MIC against Staphylococcus aureus [5] and with Enterococcus faecalis [8] was 15.9 µM (≈ 10.7 µg/mL) in each case. The MIC entry (in the test on Escherichia coli [9]; in the test with Enterobacter cloacae; in [11]) was “inactive” in each case.
Regarding `COc1cccc(C(=O)Nc2cc(C(=O)Nc3cc(C(=O)Nc4cc(C(=O)NCCCN(C)C)n(C)c4)n(C)c3)n(C)c2)c1`, the MIC was 140 µM (≈ 84.4 µg/mL) in the test on Aspergillus niger; 69.8 µM (≈ 42.1 µg/mL) against Aspergillus nidulans; 140 µM (≈ 84.4 µg/mL) in the test on Klebsiella aerogenes; 140 µM (≈ 84.4 µg/mL) in test [13]; 69.8 µM (≈ 42.1 µg/mL) with Staphylococcus aureus [5]; 140 µM (≈ 84.4 µg/mL) against Enterococcus faecalis [14]. In addition, the MIC entry (in test [12]; with Escherichia coli [9]; with Enterobacter cloacae; in the test with Staphylococcus aureus [7]; in test [11]) was “inactive” throughout.
As for `CC(C)CCn1cc(NC(=O)c2cc(NC=O)cn2C)cc1C(=O)Nc1cc(C(=O)NCCCN2CCN(C)CC2)n(C)c1`, the MIC came to 140 µM (≈ 85.1 µg/mL) in the test on Aspergillus niger; 69.3 µM (≈ 42.1 µg/mL) in the test on Aspergillus nidulans; 140 µM (≈ 85.1 µg/mL) in the test on Escherichia coli [1]; 140 µM (≈ 85.1 µg/mL) in test [2]; 140 µM (≈ 85.1 µg/mL) in the test on Klebsiella aerogenes; 69.3 µM (≈ 42.1 µg/mL) in [4]. In addition, the figures for the MIC in the test on Proteus vulgaris, in the test with Staphylococcus aureus [5] and in the test with Enterococcus faecalis [8] were 140 µM (≈ 85.1 µg/mL), 140 µM (≈ 85.1 µg/mL) and 69.3 µM (≈ 42.1 µg/mL), respectively. The MIC entry (in [12]; in the test on Staphylococcus aureus [7]) was “inactive” in each case.
As to `CC(C)n1cc(NC(=O)c2cc(NC=O)cn2C)cc1C(=O)Nc1cc(C(=O)NCCCN2CCCC2)n(C)c1`, the MIC with Aspergillus niger was 150 µM (≈ 82.6 µg/mL); against Aspergillus nidulans, 150 µM (≈ 82.6 µg/mL); in test [2] it was 75.2 µM (≈ 41.4 µg/mL); in the test on Klebsiella aerogenes it was 37.6 µM (≈ 20.7 µg/mL); with Staphylococcus aureus [3], 75.2 µM (≈ 41.4 µg/mL); in test [4], 150 µM (≈ 82.6 µg/mL). In addition, the MIC in the test with Proteus vulgaris turned out to be 150 µM (≈ 82.6 µg/mL); against Staphylococcus aureus [5] it was 150 µM (≈ 82.6 µg/mL); against Enterococcus faecalis [8], 75.2 µM (≈ 41.4 µg/mL). For the same compound, the MIC result (in test [12]; in the test on Escherichia coli [1]) was “inactive” each time.
